Measured values taken from ChEMBL document CHEMBL3784921, “Mimicking of Arginine by Functionalized N(ω)-Carbamoylated Arginine As a New Broadly Applicable Approach to Labeled Bioactive Peptides: High Affinity Angiotensin, Neuropeptide Y, Neuropeptide FF, and Neurotensin Receptor Ligands As Examples” (J Med Chem, 2016).
pEC50, pIC50, pKd, pKi: −log10 of the molar value. Values belong to the compound of their own block, whether it stands above or below them. *1 amine or outer side, *2 acyl side, *3 side chain or, on linkers, in order; H or OH if unused. Where a SMILES comes first, the peptide text is derived from it. [ ]: non-standard residue; d: D form. X1 = CCC(=O)NCCCCNC(=O)/N=C(\N)NCCC[C@H](N[*:1])C(=O)[*:2]

Columns and labels:
[1] = target: T1, Neurotensin receptor type 1 (Homo sapiens, UniProt P30989); test: biochemical
T1 sequence (P30989 whole entry): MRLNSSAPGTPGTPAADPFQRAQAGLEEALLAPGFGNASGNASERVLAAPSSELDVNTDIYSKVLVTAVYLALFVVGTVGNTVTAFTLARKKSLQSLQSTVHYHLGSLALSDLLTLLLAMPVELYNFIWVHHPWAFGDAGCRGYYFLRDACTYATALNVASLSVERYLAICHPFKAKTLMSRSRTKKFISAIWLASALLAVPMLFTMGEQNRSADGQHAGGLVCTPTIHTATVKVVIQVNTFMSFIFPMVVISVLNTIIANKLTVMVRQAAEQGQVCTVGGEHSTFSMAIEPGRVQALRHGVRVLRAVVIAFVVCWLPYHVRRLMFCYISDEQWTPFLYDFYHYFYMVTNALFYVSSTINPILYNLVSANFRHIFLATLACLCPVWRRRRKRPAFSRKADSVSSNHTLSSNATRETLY

[2] = target: T1, Neurotensin receptor type 1; test: biochemical; remark: listed apart in the source
[3] = target: T1, Neurotensin receptor type 1; test: Binding affinity to human NTSR1 receptor transfected in CHO cells co-expressing Galpha16-mtAEQ after 2 hrs by liquid scintillation counting; format: cell-based
[4] = target: T2, Type-1 angiotensin II receptor (Homo sapiens, UniProt P30556); test: Agonist activity at human AT1 receptor transfected in CHO cells co-expressing Galpha16-mtAEQ assessed as induction of intracellular Ca2+ mobilization by bioluminescence assay; format: functional, cell-based
T2 sequence (P30556 whole entry): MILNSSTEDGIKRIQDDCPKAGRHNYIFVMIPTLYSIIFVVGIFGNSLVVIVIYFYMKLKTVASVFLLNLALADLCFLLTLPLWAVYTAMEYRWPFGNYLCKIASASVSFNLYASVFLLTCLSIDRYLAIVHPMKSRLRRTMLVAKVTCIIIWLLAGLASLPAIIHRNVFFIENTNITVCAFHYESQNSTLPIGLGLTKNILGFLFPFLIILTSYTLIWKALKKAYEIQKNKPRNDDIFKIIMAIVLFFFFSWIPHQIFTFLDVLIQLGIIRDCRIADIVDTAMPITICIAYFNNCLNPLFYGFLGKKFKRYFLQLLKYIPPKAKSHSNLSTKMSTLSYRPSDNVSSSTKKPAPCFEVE

[5] = Chemical stability of compound at 200 uM at pH 7 at 21 degC after 24 to 48 hrs by reversed-phase HPLC analysis; format: physicochemical; settings: buffer, pH 7, 200 µM
Outline: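 Peptide incubated in phosphate buffer (PBS), pH 7.0, 21 °C, for 24 or 48 h. Remaining intact peptide assessed by reversed-phase HPLC chromatograms.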

[6] = Drug degradation in CHO cells expressing human AT1 receptor at 50 uM after 6 hrs by reversed-phase HPLC analysis; format: ADME, cell-based, Cricetulus griseus; settings: chinese hamster, read-out: Drug degradation
Outline: (§1)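 Stability tested under binding-assay conditions for up to 6 h: AT1 ligands with CHO-hAT1 cells and NTSR1 ligands with HT-29 cells. Samples analysed by reversed-phase HPLC chromatography.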

[7] = Drug degradation in CHO cells expressing human AT1 receptor at 50 uM after 2 hrs by reversed-phase HPLC analysis; format: ADME, cell-based, Cricetulus griseus; settings: chinese hamster, read-out: Drug degradation
Outline: as §1

[8] = target: T2, Type-1 angiotensin II receptor; test: Displacement of [3H]-Asp-{Nomega-[N-(4-propanoylaminobutyl)aminocarbonyl]}Arg-ValTyr-Ile-His-Pro-Phe-OH Tris(hydrotrifluoroacetate) from human AT1 receptor transfected in CHO cells co-expressing Galpha16-mtAEQ after 2 hrs by liquid scintillation counting; format: cell-based
[9] = Binding affinity to AT1 receptor natively expressed in rat mesangial cells; format: cell-based
[10] = target: T2, Type-1 angiotensin II receptor; test: biochemical
[11] = target: T3, Neuropeptide FF receptor 2 (Homo sapiens, UniProt Q9Y5X5); test: Displacement of [3H]EYE from human NPFF2 receptor expressed in CHO cell membranes after 1 hr by liquid scintillation spectrophotometric counting
T3 sequence (Q9Y5X5 whole entry): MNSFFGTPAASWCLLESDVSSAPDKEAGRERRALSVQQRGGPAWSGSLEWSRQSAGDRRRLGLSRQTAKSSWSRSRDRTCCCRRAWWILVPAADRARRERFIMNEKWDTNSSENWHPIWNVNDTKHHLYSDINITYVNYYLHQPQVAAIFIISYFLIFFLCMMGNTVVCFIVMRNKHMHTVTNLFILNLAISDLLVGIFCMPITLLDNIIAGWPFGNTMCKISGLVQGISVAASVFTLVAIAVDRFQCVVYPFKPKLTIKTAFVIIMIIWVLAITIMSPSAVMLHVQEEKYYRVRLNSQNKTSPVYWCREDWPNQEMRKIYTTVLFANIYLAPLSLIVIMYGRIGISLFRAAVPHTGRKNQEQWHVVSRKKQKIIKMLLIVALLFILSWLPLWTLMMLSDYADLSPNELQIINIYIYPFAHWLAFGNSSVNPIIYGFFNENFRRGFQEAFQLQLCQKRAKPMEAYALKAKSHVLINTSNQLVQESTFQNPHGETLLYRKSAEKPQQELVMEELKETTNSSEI

[12] = target: T3, Neuropeptide FF receptor 2; test: Binding affinity to human NPFF2 receptor expressed in CHO cell membranes after 1 hr by liquid scintillation spectrophotometric counting
[13] = Drug degradation in human HT-29 cells at 50 uM after 2 hrs by reversed-phase HPLC analysis; format: ADME, cell-based; settings: read-out: Drug degradation
Outline: as §1

[14] = Drug degradation in human HT-29 cells at 50 uM after 6 hrs by reversed-phase HPLC analysis; format: ADME, cell-based; settings: read-out: Drug degradation
Outline: as §1

[15] = target: T1, Neurotensin receptor type 1; test: Displacement of [3H]-{Nomega-[N-(4-propanoylaminobutyl)aminocarbonyl]}Arg-Arg-ProTyr-Ile-Leu-OH Tris(hydrotrifluoroacetate) from human NTSR1 transfected in CHO cells co-expressing Galpha16-mtAEQ after 2 hrs by liquid scintillation counting; format: cell-based
[16] = target: T1, Neurotensin receptor type 1; test: Displacement of [3H]-{Nomega-[N-(4-propanoylaminobutyl)aminocarbonyl]}Arg-Arg-ProTyr-Ile-Leu-OH Tris(hydrotrifluoroacetate) from NTSR1 in human HT-29 cells after 2 hrs by liquid scintillation counting; format: cell-based
[17] = target: Neurotensin receptor type 2 (Homo sapiens, UniProt O95665); test: Displacement of [3H]NT(8 to 13 residues) from human NTSR2 expressed in HEK293 cell membranes
Sequence of Neurotensin receptor type 2 (O95665 whole entry, the tested form may be a part): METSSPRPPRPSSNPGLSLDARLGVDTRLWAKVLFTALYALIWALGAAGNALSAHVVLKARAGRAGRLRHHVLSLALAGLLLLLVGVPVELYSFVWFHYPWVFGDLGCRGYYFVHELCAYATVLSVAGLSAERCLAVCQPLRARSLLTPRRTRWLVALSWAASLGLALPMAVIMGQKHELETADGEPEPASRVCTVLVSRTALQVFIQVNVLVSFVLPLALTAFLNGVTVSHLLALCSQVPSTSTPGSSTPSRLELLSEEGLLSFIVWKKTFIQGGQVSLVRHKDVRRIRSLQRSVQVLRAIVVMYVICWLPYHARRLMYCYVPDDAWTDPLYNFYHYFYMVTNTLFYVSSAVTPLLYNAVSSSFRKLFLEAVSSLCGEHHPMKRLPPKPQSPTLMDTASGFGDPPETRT

[18] = target: T1, Neurotensin receptor type 1; test: Agonist activity at NTSR1 in human HT-29 cells assessed as induction of intracellular Ca2+ mobilization by fura-2 dye-based spectrofluorimetric analysis; format: functional, cell-based; settings: read-out: EC50
[19] = target: T2, Type-1 angiotensin II receptor; test: Displacement of [3H]-Angiotensin 2 from human AT1 receptor transfected in CHOK1 cells preincubated for 30 mins with bovine serum albumin followed by radioligand addition by liquid scintillation counting; format: cell-based, CHO-K1

Compound: O=C(O)C(F)(F)F.O=C(O)C(F)(F)F.O=C(O)C(F)(F)F.[3H]CC([3H])C(=O)NCCCCNC(=O)/N=C(\N)NCCC[C@H](N)C(=O)N[C@@H](CCCNC(=N)N)C(=O)N1CCC[C@H]1C(=O)N[C@@H](Cc1ccc(O)cc1)C(=O)N[C@H](C(=O)N[C@@H](CC(C)C)C(=O)O)[C@@H](C)CC (some centres undefined)
pKd [1]: 9.29
pKd [2]: 9.36
pKd [3]: 9.24

Compound: CCC(=O)NCCCCNC(=O)/N=C(\N)NCCC[C@H](NC(=O)[C@@H](N)CC(=O)O)C(=O)N[C@H](C(=O)N[C@@H](Cc1ccc(O)cc1)C(=O)N[C@H](C(=O)N[C@@H](Cc1cnc[nH]1)C(=O)N1CCC[C@H]1C(=O)N[C@@H](Cc1ccccc1)C(=O)O)[C@@H](C)CC)C(C)C.O=C(O)C(F)(F)F.O=C(O)C(F)(F)F.O=C(O)C(F)(F)F (H-D[X1]VYIHPF-OH)
pEC50 [4]: 8.96
Stability [5]: Stable
metabolised at 6 h, 50 µM [6]: < 2%
metabolised at 2 h, 50 µM [7]: < 5.5%
pIC50 [8]: 8.66
pKi [8]: 9.15

Compound: O=C(O)C(F)(F)F.O=C(O)C(F)(F)F.O=C(O)C(F)(F)F.[3H]CC([3H])C(=O)NCCCCNC(=O)/N=C(\N)NCCC[C@H](NC(=O)[C@@H](N)CC(=O)O)C(=O)N[C@H](C(=O)N[C@@H](Cc1ccc(O)cc1)C(=O)N[C@H](C(=O)N[C@@H](Cc1cnc[nH]1)C(=O)N1CCC[C@H]1C(=O)N[C@@H](Cc1ccccc1)C(=O)O)[C@@H](C)CC)C(C)C (some centres undefined)
pKd [9]: 8.82
pKd [10]: 9.03

pKi [11]: 9.28
pKd [12]: 9.27
Compound: H-EYWSLAAPQRF-NH2

Compound: CCC(=O)NCCCCNC(=O)/N=C(\N)NCCC[C@H](N)C(=O)N[C@@H](CCCNC(=N)N)C(=O)N1CCC[C@H]1C(=O)N[C@@H](Cc1ccc(O)cc1)C(=O)N[C@H](C(=O)N[C@@H](CC(C)C)C(=O)O)[C@@H](C)CC.O=C(O)C(F)(F)F.O=C(O)C(F)(F)F.O=C(O)C(F)(F)F (H-[X1]RPYIL-OH)
metabolised at 2 h, 50 µM [13]: < 4%
metabolised at 6 h, 50 µM [14]: < 4%
pKi [15]: 9.20
Stability [5]: Stable
pIC50 [16]: 8.87
pKi [16]: 9.33
pKi [17]: 8.60
pEC50 [18]: 8.70

pIC50 [19]: 9.16
pIC50 [8]: 7.97
pKi [8]: 8.46
Compound: CCOc1nc2cccc(C(=O)O)c2n1Cc1ccc(-c2ccccc2-c2nnn[nH]2)cc1
